# GSTO1 inh – blocks human GSTO1 in RBBP9 counter-screen | P78417 | recombinant GSTO1, activity-based probe fluorescence polarization | inhibition, % at 5.96 µM | hit rate 1.1% among 300,000 | AID 1974;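 active = inhibition above the campaign mean inhibition plus 3 SD, cut at about 35% in these data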;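 also: 0% = GSTO1-1 with DMSO and 100% = wells lacking GSTO1-1 enzyme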
# ZTA DNA inh – blocks Epstein-Barr virus ZTA, an EBNA-1 counter-screen; inhibition, % at 11 µM; P03206; hit rate 0.15% among 320,000; ZTA-DNA binding, fluorescence polarization; in the data active = inhibition above about 33%
# Apaf1 inhib – blocks human Apaf-1 apoptosome activity; O14727; reconstituted apoptosome caspase-3 activity, DEVD-Rh110 fluorescence; inhibition, % at 20 µM; hit rate 0.71% among 330,000; AID 489030; active = inhibition of at least 40% at 20 µM;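 also: plate controls were DMSO wells for no effect and DEVD-CHO caspase inhibitor wells for full effect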
#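 Assay system: Apoptosome proteins | Medium: pH 7.5 Hepes buffer with CHAPS, BSA, DTT | Also added: Cytochrome c and DEVD-Rh110 substrate | Times: 30 min plus 50 min, RT | Detection: Rhodamine 110 fluorescence at Ex 480/Em 540 nm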
# procasp3 activ – procaspase-3 (human) activation | P42574 | recombinant procaspase-3 D3A, Ac-DEVD-pNA absorbance 405 nm | activation, % at 8.5 µM | hit rate 0.11% among 330,000 | AID 463141;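 active = activation above the mean of all tested compounds plus 3 SD, cut at about 21% in these data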;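 also: 0% = DMSO alone and 100% = DMSO wells spiked with extra 5 µM PC-3 D3A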
#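 assay system = Procaspase-3 D3A mutant | signal = absorbance at 405 nm, 0 and 120 min | times = 1 h preincubation plus 2 h reaction at 25 °C | repeats = single replicate | read-out = % activation between DMSO and enzyme-spiked controls | medium = Zinc-free HEPES saline buffer with Triton X-100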
# EBNA-1 inh – blocks EBNA-1 binding to DNA. EBNA-1 DNA binding, fluorescence polarization. inhibition, % at 14.8 µM. hit rate 0.34% among 300,000; in the data active = inhibition above about 28%
# proCasp7 act – counter-screen for procaspase-3 activators: activators of human procaspase-7; P55210; recombinant procaspase-7, Ac-DEVD-pNA absorbance 405 nm; D23A/D198A/D206A triple mutant, cannot self-cleave; scale: DMSO 0, 5 µM enzyme 100; activation, % at 8.5 µM; hit rate 0.093% among 330,000; AID 463210;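 active = percent activation above the screen-wide mean plus 3 SD, cut at about 25% in these data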
#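 Assay system: Uncleavable procaspase-7 mutant enzyme / Input: 2 µM procaspase-7 mutant as dispensed / Dosing: single nominal 8.5 µM compound dose, 0.8% DMSO final / Timing: 1 h enzyme–compound preincubation and 2 h substrate reaction, both 25 °C / Detection: p-Nitroaniline absorbance at 405 nm, read at 0 and 120 min / Replication: singlicate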
# Apaf-1 inh conf2 – Apaf-1 inhibition, single-dose confirmed. inhibition, % at 20 µM. reconstituted apoptosome, caspase-3 DEVD-Rh110 fluorescence. hit rate 25% among 1,800. shares compounds with Apaf1 inhib;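 active = mean inhibition of at least 40% at 20 µM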;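 also: plate controls were DMSO wells for no effect and DEVD-CHO caspase inhibitor control wells for full effect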
# Rh110 quench – interferes with Rh110 fluorescence, flagging false Apaf-1 inhibitors | Rh110 fluorescence interference, quenched caspase reaction | shares compounds with Apaf1 inhib | 1,800 tested, under 10 active | activation (fluorescence interference), % at 20 µM;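 active = signal rise of 40% or more at 20 µM, treated as a fluorescence artifact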
# Fluor interf inh – shows fluorescence interference in the Apaf-1 inhibitor assay format; shares compounds with Apaf1 inhib; fluorescence interference counterscreen, Apaf-1 assay format; IC50, µM; 460 tested, under 10 active; AID 588538; call rule not given here
# * hit, by the source's call; / = no result given. Sampled rows, rich in hits. Any-hit rate of the full collection: about 1.8%.
SMILES,GSTO1 inh,ZTA DNA inh,Apaf1 inhib,procasp3 activ,EBNA-1 inh,proCasp7 act,Apaf-1 inh conf2,Rh110 quench,others
CCOc1ccc(-n2c(C)cc(/C=N/Nc3nc(C)cc(=O)[nH]3)c2C)cc1,1,7,-5,9,5,-5,/,/,
CC(Oc1ccccc1)C(=O)N(CCC1=CCCCC1)c1c(N)n(Cc2ccccc2)c(=O)[nH]c1=O (configuration not stated),-3,10,13,0,-17,11,/,/,
COc1ccc(S(=O)(=O)NCc2ccc3c(c2)cc(C)n3C)cc1,0,-3,51*,-8,1,5,17,3,
CCN1CCc2c(sc(NC(=O)c3ccc(S(=O)(=O)N4CCCCCC4)cc3)c2C(=O)NC)C1,0,13,16,-6,-1,9,/,/,
C#CCOCCOCCOCCNc1nc(N2CCN(C(=O)CCCCCCCCCCNC(=O)Cn3cc(CCCCCN)nn3)CC2)nc(N2CCN(C(=O)CCCCCCCCCCNC(=O)[C@@H]([C@H](C)O)n3cc(C)nn3)CC2)n1,-4,30,49*,-3,11,-2,40*,18,Fluor interf inh=>100
COc1ccc(N(CC(=O)Nc2ccc(C)cn2)S(=O)(=O)c2c(C)nn(C)c2C)cc1,8,13,-4,4,2,10,/,/,
COc1ccc(CN(C)C(=O)Cc2ccc(OC)c(S(=O)(=O)N3CCOCC3)c2)cc1OC,/,-7,60*,-2,/,17,34,-2,
Cc1cc(C(=O)Nc2cc(S(C)(=O)=O)ccc2Cl)c(C)o1,/,/,-1,4,/,6,/,/,
Cc1ccc(S(=O)(=O)N2C[C@@H]3CCCC[C@@H]3[C@@H](C)[C@H]2CC(=O)c2ccccc2)cc1,/,/,21,-1,/,9,/,/,
O=C(OCC(=O)N1CCc2ccccc21)c1n[nH]c(=O)c2ccccc12,/,-3,-6,6,/,8,/,/,
CC(=O)Nc1ccc2nc3ccccc3nc2c1,11,-7,50*,-5,-8,2,9,2,
COc1ccccc1N1C(=O)N(C(C)=O)C2C1Nc1ccccc1N2C (configuration not stated),18,-6,83*,-6,-3,-3,25,11,
CN1CCCC1CCNc1ccc2sc3ccccc3c(=O)c2c1 (configuration not stated),15,-3,44*,-1,-7,8,20,6,
CC(C)OP(=O)(OC(C)C)C(Nc1ccccn1)c1ccc(F)cc1 (configuration not stated),7,0,55*,-8,-11,-4,12,1,
CCOC(=O)CNCCC(=O)c1ccc(Br)cc1,-2,6,58*,-8,17,-2,9,1,
Cc1ccc(C(=O)O)cc1NC(=O)CSc1nnc(-c2ccccc2F)n1C1CCCCC1,/,/,-11,7,/,6,/,/,
Cc1cccc(N2CCN(CC(=O)Nc3ccc(S(=O)(=O)N4CCOCC4)cc3)CC2)c1C,-1,0,22,-12,-13,-5,/,/,
COc1ccccc1OCCNC(=O)c1cccc(S(=O)(=O)N2CCN(Cc3ccccc3)CC2)c1,/,6,67*,3,/,-4,49*,4,Fluor interf inh=>100
COc1ccc(Br)cc1C1CC(=O)N2CN(C)CSC2=C1C#N (configuration not stated),0,6,42*,-28,3,-31,29,18,
COc1ccc(CN2C(=NC(=O)c3ccccc3)SC3CS(=O)(=O)CC32)cc1 (configuration not stated),13,6,14,-12,3,3,/,/,
CC(=O)N1N=C(c2cccs2)CC1c1cccs1 (configuration not stated),4,7,9,0,-9,0,/,/,
CC(NCc1ccc(OCc2ccc(Cl)cc2)cc1)C(O)c1ccccc1 (configuration not stated),-1,1,41*,3,-4,4,15,3,
CCCCCc1cc(=O)oc2c(C(CCN3CCCC3)c3cc(OC)c(OC)c(OC)c3)c(OC)cc(OC)c12 (configuration not stated),3,3,50*,6,12,0,24,7,
Cc1c(C)c2ccc(OCC(=O)NCCN3CCOCC3)c(C)c2oc1=O,5,8,9,-8,-14,-6,/,/,
O=C(CCn1c2c(c3ccccc31)CCCC2)NNC(=O)c1ccc(Cl)c([N+](=O)[O-])c1,-2,2,89*,0,-4,1,87*,8,Fluor interf inh=>100
SMILES,GSTO1 inh,ZTA DNA inh,Apaf1 inhib,procasp3 activ,EBNA-1 inh,proCasp7 act,Apaf-1 inh conf2,Rh110 quench,others
COc1cccc(-c2sc3cc(OC)c(OC)cc3c2-c2ccc(OCCN3CCCCC3)cc2)c1,/,/,66*,-4,/,1,10,15,
O=[N+]([O-])c1cccc(-c2ccc(/C=N/NC(=S)Nc3ccccc3)o2)c1,-23,3,2,-23,-13,-16,/,/,
COc1cccc(-c2sc3ccc(OC)cc3c2-c2ccc(OCCN3CCCC3)cc2)c1,/,/,70*,3,/,3,20,6,
CC(=O)Nc1ccc(S(=O)(=O)N[C@@H](C)C(=O)N2CCN(C/C=C/c3ccccc3)CC2)cc1,/,0,-3,3,/,6,/,/,
Cc1ccc(-n2c(SCC(=O)Nc3cc(C)on3)nc3c([nH]c4ccccc43)c2=O)cc1,-4,-9,54*,10,18,8,14,-5,
CCCCCCCCNC(C)C(O)c1ccc(SC(C)C)cc1 (configuration not stated),2,8,58*,-1,-2,6,17,3,
N#Cc1c(NCCCO)nc(NCc2ccccc2)c2c1CCN(Cc1ccccc1)C2,17,-5,69*,-15,-10,-25,21,2,
CCN(CC(=O)Nc1c(F)cccc1F)C(=O)c1nc2nc(C)cc(C)n2n1,/,/,-3,/,/,/,/,/,
CCCCCCSc1cc(-c2nc3cnccn3c2NCCCC)ccc1OC,/,/,46*,-7,/,-1,20,17,
CCc1ccccc1OCC(=O)Nc1ccc(N2CCCC2)cc1C,/,/,43*,/,/,/,26,4,
COc1ccc(S(=O)(=O)Nc2ccc(N(C)C(C)=O)cc2)cc1,-3,3,10,-11,6,-15,/,/,
Cc1ccc(NC(=O)c2cnccn2)cc1S(=O)(=O)N1CCCCCC1,/,/,3,12,/,5,/,/,
Cc1ccc(S(=O)(=O)N(C)c2ccc(N)cc2)cc1,1,1,-3,5,-5,3,/,/,
Cc1ccc(C(=O)NCCCNC(=O)c2ccco2)cc1C,1,-7,2,-3,-5,4,/,/,
Cc1cc(F)ccc1S(=O)(=O)Nc1ccccc1C(=O)NC1CCN(Cc2ccccc2)CC1,/,/,11,/,/,/,/,/,
COc1ccccc1N1CCN(C2CCCN(C(=O)CCc3cnn(C)c3)C2)CC1 (configuration not stated),4,8,1,-6,-3,11,/,/,
